{"source": "paper PMC3594649", "about": "(Molecular pharmaceutics, 2013)", "key": {"[1]": {"format": "in vivo, mouse", "how_it_was_run": "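An ileal segment of 2–3 cm was perfused open-loop at 0.2 ml/min, with or without GF120918 (4 μM) in the perfusate. Collected mesenteric blood was analysed by C18 HPLC with fluorescence detection (ex 268/em 347 nm). Metabolite is expressed relative to parent drug.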"}, "[2]": {"conditions": "concomitant administration of sulforaphane, humans; cited from earlier work"}, "[3]": {"system": "ileum of TgCYP3A4/hPXR mice", "experiment": "In situ intestinal perfusion with mesenteric blood sampling, TgCYP3A4/hPXR mice", "format": "in vivo, mouse", "conditions": "for increase in intestinal permeability for darunavir: GF120918 4 μM in perfusate"}}, "note": "Read-outs that look alike come from different tables or passages of the source."}
{"molecule": "CC(C)(O)CN(C[C@@H](O)[C@H](Cc1ccccc1)NC(=O)O[C@H]1CO[C@H]2OCC[C@H]21)S(=O)(=O)c1ccc(N)cc1", "note": "[R426857]", "values": [{"measurement": "concentration of R426857 relative to darunavir in mesenteric blood", "setting": "[1]; TgCYP3A4/hPXR mice, perfusion without GF120918", "value": "less than 0.8%"}, {"measurement": "relative amount of R426857 to darunavir in mesenteric blood", "setting": "[1]; perfused with GF120918, rifampicin-treated TgCYP3A4/hPXR mice", "value": 3.1, "unit": "%"}, {"measurement": "relative amount of R426857 to darunavir in mesenteric blood", "setting": "[1]; perfused with GF120918, untreated TgCYP3A4/hPXR mice", "value": 1.6, "unit": "%"}]}
{"molecule": "C[S+]([O-])CCCCN=C=S", "note": "(stereo not shown) [sulforaphane]", "values": [{"measurement": "effect on rifampicin-caused decrease of midazolam AUC", "setting": "[2]", "value": "did not reduce"}]}
{"molecule": "COc1cc2c(cc1OC)CN(CCc1ccc(NC(=O)c3cccc4c(=O)c5cccc(OC)c5[nH]c34)cc1)CC2", "note": "[GF120918, N-(4-[2-(1,2,3,4-tetrahydro-6,7-dimethoxy-2-isoquinolinyl)ethyl]-phenyl)-9,10-dihydro-5-methoxy-9-oxo-4-acridine carboxamide]", "values": [{"measurement": "increase in intestinal permeability for darunavir", "setting": "[3]; TgCYP3A4/hPXR mice not treated with rifampicin, darunavir 100 μM in FaSSIF, p < 0.05", "value": 56, "unit": "%"}, {"measurement": "increase in intestinal permeability for darunavir", "setting": "[3]; rifampicin-treated TgCYP3A4/hPXR mice (10 mg/kg, 3 days), p<0.05", "value": 400, "unit": "%"}]}
{"molecule": "Nn1nnc2ccccc21", "note": "[aminobenzotriazole]", "values": [{"measurement": "effect on intestinal permeability for darunavir", "setting": "[3]; rifampicin-treated TgCYP3A4/hPXR mice, aminobenzotriazole 100 μM in perfusate", "value": "did not increase"}]}
